An excerpt weighted towards active compounds, which were near 0.77% of everything screened.
bIAP act – bovine intestinal alkaline phosphatase activators, primary screen, biochemical, bovine IAP, CDP-star luminescence | purified bovine IAP, 30 min; hits give high values; fold of DMSO-control signal, blank-subtracted | hit rate 0.17% among 200,000 | alkaline phosphatase, intestinal [Bos taurus] | activation factor at 20 µM;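 active = activation factor of 2 or more at 20 µM, a signal rise over negative controls twice the positive control's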
bIAP inh – bovine intestinal alkaline phosphatase inhibitors, primary screen, selectivity assay for TNAP inhibitor project, biochemical, bovine IAP, CDP-star luminescence; 190,000 tested, under 10 active; AID 1019, 2008; inhibition, % at 20 µM; purified bovine IAP, 30 min;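 active = over 50% inhibition of intestinal alkaline phosphatase at 20 µM in the single-dose screen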
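Incubation: 30 min reaction at room temperature / Material: purified bovine intestinal alkaline phosphatase (IAP) enzyme / Input: enzyme at 1/65,000,000 dilution / Dosing: 20 µM single dose / Signal: CDP-star luminescence signal / Reagent: CDP-star chemiluminescent phosphatase substrate, 30 µM final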
hIAP act – human IAP activators, primary screen, biochemical, luminescence, uHTS. Intestinal-type alkaline phosphatase (Homo sapiens), P09923. purified human IAP, CDP-Star luminescence, 30 min; hits give high values; 1 = vehicle-only enzyme, 0 = enzyme-free background. activation factor at 10 µM. hit rate 0.16% among 330,000;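 active = activation factor of the enzyme at least 2-fold when tested at 20 µM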
Target sequence (P09923 whole entry, looked up): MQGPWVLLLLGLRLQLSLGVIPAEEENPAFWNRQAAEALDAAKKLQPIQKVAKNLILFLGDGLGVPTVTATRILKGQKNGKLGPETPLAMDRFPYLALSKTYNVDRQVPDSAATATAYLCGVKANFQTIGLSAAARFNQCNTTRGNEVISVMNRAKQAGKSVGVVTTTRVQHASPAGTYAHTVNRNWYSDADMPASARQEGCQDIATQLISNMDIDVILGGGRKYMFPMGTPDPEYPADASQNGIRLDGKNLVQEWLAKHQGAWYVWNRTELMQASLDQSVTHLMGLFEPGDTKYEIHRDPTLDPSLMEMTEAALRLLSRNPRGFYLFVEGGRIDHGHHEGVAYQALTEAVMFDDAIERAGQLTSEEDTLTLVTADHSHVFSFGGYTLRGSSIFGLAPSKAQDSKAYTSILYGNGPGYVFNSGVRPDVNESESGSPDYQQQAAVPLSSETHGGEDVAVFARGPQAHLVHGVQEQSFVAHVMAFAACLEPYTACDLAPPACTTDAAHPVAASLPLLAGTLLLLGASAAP
hIAP block – human IAP inhibitors, primary screen, biochemical, luminescence, uHTS; purified IAP, CDP-Star luminescence, 30 min; inhibition, % at 10 µM; hit rate 0.12% among 330,000; AID 2544, 2010;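 active = inhibition reaching a set limit with compound at 10 µM in the primary screen, cut at about 35% in these data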;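 note: plate controls were DMSO wells with enzyme for no effect and no-enzyme buffer wells for full effect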
mIAP activ – activators of mouse IAP, primary screen, biochemical, luminescence, uHTS | hit rate 0.24% among 330,000 | AID 2805, 2010 | intestinal alkaline phosphatase [Mus musculus] | muIAP, CDP-Star luminescence, 30 min; hits give high values; 1 = vehicle-only enzyme signal, 0 = enzyme-free wells | activation factor at 10 µM;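 active = activation factor of at least 2 at 20 µM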
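Assay system: mouse IAP enzyme / Compound: DMSO-dissolved test compounds / Timing: 30 min, room temperature / Measured by: luminescence from enzymatic CDP-Star hydrolysis / Control set: DMSO-only wells, enzyme-free buffer wells as negative control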
mIAP block – inhibitors of mouse IAP, primary screen, biochemical, luminescence, uHTS. purified mouse IAP, CDP-Star luminescence, 30 min. inhibition, % at 10 µM. hit rate 0.2% among 330,000. AID 2806, 2010;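 active = inhibition of at least 40% at 10 µM in the primary screen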;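 note: plate controls were DMSO with enzyme for no effect and no enzyme wells for full effect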
mIAP inh conf – inhibitors of mouse IAP, confirmation, biochemical, luminescence, single concentration; shares compounds with mIAP block; purified mouse IAP, CDP-Star luminescence, 30 min; inhibition, % at 10 µM; hit rate 4.7% among 11,000; AID 434971, 2010;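 active = inhibition of at least 40% at 10 µM in either of the two replicates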;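 note: plate controls were DMSO wells with enzyme for no effect and buffer wells lacking enzyme for full effect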
* marks the source's active call; other numbers are inactive results; / = no result shown.

SMILES	bIAP act	bIAP inh	hIAP act	hIAP block	mIAP activ	mIAP block	mIAP inh conf
O=C1NC(=Nc2ccc3ccccc3c2)S/C1=C/c1ccco1	1.1	-6.5	1.08	-8.5	0.435	56.5*	57.1*
Cn1cnnc1SCC(=O)Nc1ncc([N+](=O)[O-])s1	/	/	1.24	-23.9	0.591	40.9*	51.2*
O=C(CCCN1C(=O)C2CC=CCC2C1=O)Nc1cccc(F)c1 (stereo unspecified)	/	/	0.964	3.6	0.995	0.5	/
COCCNC(=O)c1cccc(OC2CCN(Cc3cccc(SC)c3)CC2)c1	/	/	1.16	-15.6	0.993	0.7	/
COc1ccc(OC)c(NC(=O)CCNS(=O)(=O)c2ccc3[nH]c(=O)oc3c2)c1	/	/	0.767	23.3	0.528	47.2*	61.6*
S=C(NCc1ccccn1)Nc1cccc(Cl)c1	1	4.4	0.94	6.0	1.17	-17.2	/
O=C(NCc1ccc2c(c1)OCO2)Nc1cccc(Cl)c1	/	/	1.1	-10.5	1.92	-91.8	/
O=C(Nc1cccc(Cl)c1)Nc1ccc2c(c1)OCO2	0.8	18.3	0.947	5.3	2.62*	-162.3	-146.2
O=C(O)CC(C(=O)O)N1C(=O)/C(=C/C=C/c2ccco2)SC1=S (stereo unspecified)	/	/	1.02	-2.4	0.259	74.1*	79.9*
CC(=O)Nc1ccc(S(=O)(=O)N2CCN(S(=O)(=O)N3CCOCC3)CC2)cc1	/	/	1.15	-14.7	1.11	-11.1	/
O=C(Nc1cccc(Cl)c1)Nc1nc(-c2ccc(Cl)cc2)cs1	0.6	38.1	0.879	12.1	2.88*	-187.6	-109.8
S=C1N(c2ccccc2)CN(CCN2CCOCC2)CN1c1ccccc1	/	/	0.957	4.3	0.907	9.3	/
Cc1ccc(S(=O)(=O)Nc2ccc(O)c(Sc3ncn[nH]3)c2)cc1	1	1.2	1.04	-3.8	0.501	49.9*	65.1*
C#CCOCCOCCOCCNc1nc(N2CCN(C(=O)CCCCCCCCCCNC(=O)[C@H](CCCCN)n3cc(C[C@@H](C)CC)nn3)CC2)nc(N2CCN(C(=O)CCCCCCCCCCNC(=O)[C@H](CCCN=C(N)N)n3cc(C[C@@H](C)CC)nn3)CC2)n1	/	/	1.35	-35.2	2	-99.8	/
NC(=O)NC[C@@H]1CC[C@@H](Cc2ccc(-c3ccccc3)cc2)O1	/	/	/	/	1.04	-4.3	/
O=C(NCCCNC(=O)c1ccccn1)c1ccc(Cl)cc1	/	/	1.05	-5.0	1	-0.4	/
c1coc(C2Nc3cccc4cccc(c34)N2)c1	0.7	30.8	1.03	-2.8	0.481	51.9*	69.3*
Cc1ccc(Nc2nc(-c3ccc(F)cc3)cs2)nc1	/	/	0.946	5.4	1.07	-7.2	/
Oc1ccc(/C=N/N=C/c2ccc(O)c(O)c2)cc1O	/	/	1	-0.3	0.403	59.7*	63.6*
O=C(COC(=O)/C=C/c1ccc([N+](=O)[O-])cc1)NCc1cccs1	/	/	0.956	4.4	1.01	-1.3	/
CC(=O)Nc1ccc(NC(=O)Nc2ccc(C)c(C)c2)cc1	1.1	-5.1	0.785	21.5	1.2	-19.8	/
NC(=O)CC(NC(=O)c1cccc(Br)c1)c1ccc(NC2CCCCCCC2)c([N+](=O)[O-])c1 (stereo unspecified)	/	/	0.975	2.5	0.919	8.1	/
CCc1cc(C(=O)N(C)CC(=O)Nc2c(Cl)cccc2Cl)sc1C	/	/	0.994	0.6	1.05	-5.1	/
Cn1ncc2c(NNC(=O)c3ccc(O)cc3)ncnc21	1.3	-33.4	1.19	-19.2	0.702	29.8	/
Cc1cc(F)ccc1S(=O)(=O)Nc1ccc(O)c(Sc2ncn[nH]2)c1	/	/	1.06	-5.6	0.303	69.7*	65.9*
SMILES	bIAP act	bIAP inh	hIAP act	hIAP block	mIAP activ	mIAP block	mIAP inh conf
O=C(O)c1ccc(N2C(=O)/C(=C/C=C/c3ccccc3)SC2=S)cc1	0.9	10.5	0.977	2.3	0.917	8.3	/
Cc1cc(-c2nc3c4c5c(sc4[nH]c(=O)n3n2)CCC5)c(C)o1	1	-3.5	1.12	-11.8	0.512	48.8*	66.1*
O=C(CCNS(=O)(=O)c1ccc2[nH]c(=O)oc2c1)NCc1ccccc1	/	/	0.893	10.7	0.905	9.5	/
O=C(Nc1cccc(Cl)c1)Nc1nc(-c2ccccc2)cs1	0.4	/	1.13	-12.8	2.83*	-183.5	-116.0
COc1cccc(NC(=O)CN(C)S(=O)(=O)c2ccc3c(c2)CCC(=O)N3)c1	/	/	0.824	17.6	1.1	-9.9	/
O=c1[nH]c2ccc(S(=O)(=O)N3CCN(c4ccc(F)cc4)CC3)cc2o1	/	/	1	-0.3	0.811	18.9	/
O=C(Nc1ccccc1)Nc1ccc2c(c1)CCC2	/	/	0.921	7.9	2.18*	-118.1	-94.8
O=C(Nc1nc(-c2ccccc2)cs1)Nc1ccc(F)cc1F	0.9	6.3	1.14	-13.5	1.45	-44.6	/
Oc1cc2c(cc1O)[C@H]1c3ccc(O)c(O)c3OC[C@@]1(O)C2	/	/	0.922	7.8	0.397	60.3*	53.1*
CN1C(=O)CSc2ccc(NC(=O)NCCC3=CCCCC3)cc21	0.9	11.6	1.96	-95.7	3.79*	-279.0	-121.7
O=C(Nc1nc(-c2ccco2)c(-c2ccco2)s1)C1CC(=O)N(c2ccc3c(c2)OCCO3)C1 (stereo unspecified)	0.9	5.1	0.913	8.7	0.46	54.0*	69.0*
CC(C)(C)OC(=O)C[C@@H]1C/C=C\C[C@H](CC(=O)NCCO)C(=O)NC[C@H](c2ccccc2)OC1=O	/	/	1.07	-6.6	1.05	-4.7	/
C[C@H](CO)N1C[C@H](C)[C@@H](CN(C)S(=O)(=O)c2cccs2)Oc2ccc(NC(=O)NC3CCCCC3)cc2C1=O	/	/	0.984	1.6	3.64*	-263.6	-160.2
Cc1ccc(NC(=O)C2CC(=O)n3c(nc4ccccc43)N2)cc1Cl (stereo unspecified)	2.4*	-136.4	1.92	-91.5	3.58*	-258.2	-125.1
Cc1csc(NC(=O)CSc2nncn2C)n1	1	4.7	1.15	-14.8	1.08	-7.6	/
Nc1nc(-c2ccco2)c(-c2ccco2)s1	0.8	22.2	0.752	24.8	0.327	67.3*	69.0*
O=C(CCl)N(Cc1cc(=O)[nH]c2ccccc12)c1ccccc1	/	/	1.02	-2.1	1.1	-9.8	/
COc1ccc(Br)cc1/C=c1\sc2nc(-c3ccco3)nn2c1=O	0.9	5.3	1.03	-2.7	0.399	60.1*	70.1*

Bioassay records (PubChem BioAssay)
